Results taken from ChEMBL document CHEMBL1125675, “Synthesis and in vitro biological activity of new deaza analogues of folic acid, aminopterin, and methotrexate with an L-ornithine side chain” (J Med Chem, 1991).

Key:
[1] = Inhibitory activity against growth of WI-L2 human leukemic cells; settings: WIL2
L1210 = assay: Inhibitory activity against growth of L1210 murine leukemic cells; type: functional, cell-based; settings: Mus musculus
Procedure, shortened: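 Growth inhibition was measured by an adapted tetrazolium salt method after 48-h exposure. Cells were grown in RPMI 1640 with 10% fetal bovine serum plus antibiotics. Results are expressed as IC50.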

Dihydrofolate reductase = biological target: T1, Dihydrofolate reductase (Homo sapiens, UniProt P00374); assay: Inhibition of dihydrofolate reductase(DHFR) enzyme from human leukemic lymphoblasts.
T1 sequence (P00374 whole entry): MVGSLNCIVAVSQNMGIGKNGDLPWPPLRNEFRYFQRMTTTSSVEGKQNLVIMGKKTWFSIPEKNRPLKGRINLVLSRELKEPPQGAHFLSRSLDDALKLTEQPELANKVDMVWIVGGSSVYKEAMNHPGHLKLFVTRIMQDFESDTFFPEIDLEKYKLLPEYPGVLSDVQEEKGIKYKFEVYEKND
Procedure, shortened: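 Spectrophotometric read-out at 340 nm. Enzyme was DHFR purified from human leukemic lymphoblasts (WI-L2/M4).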

Row | SMILES | IC50 [1] | IC50 (L1210) | IC50 (Dihydrofolate reductase)
1 | NCCCC(NC(=O)c1ccc(NCc2cnc3nc(N)nc(N)c3n2)cc1)C(=O)O (centres undefined) | 2600 nM | – | –
2 | NCCCC(NC(=O)c1ccc(NCc2ccc3nc(N)nc(N)c3n2)cc1)C(=O)O (centres undefined) | – | 660 nM | –
3 | CN(Cc1cnc2nc(N)nc(N)c2n1)c1ccc(C(=O)NC(CCCN)C(=O)O)cc1 (centres undefined) | – | – | 160 nM
4 | NCCCC(NC(=O)c1ccc(NCc2ccc3nc(N)nc(O)c3c2)cc1)C(=O)O (centres undefined) | – | > 5000 nM | 750 nM
5 | CN(Cc1cnc2nc(N)nc(N)c2n1)c1ccc(C(=O)NC(CCCNCC(=O)O)C(=O)O)cc1 (centres undefined) | 4300 nM | 1100 nM | 50 nM

Continued, values first:

Row | IC50 [1] | IC50 (L1210) | IC50 (Dihydrofolate reductase) | SMILES
6 | – | > 5000 nM | – | NCCCC(NC(=O)c1ccc(NCc2cnc3nc(N)nc(O)c3c2)cc1)C(=O)O (centres undefined)
7 | 860 nM | 1400 nM | 27 nM | NCCCC(NC(=O)c1ccc(NCc2cnc3nc(N)nc(N)c3c2)cc1)C(=O)O (centres undefined)
8 | 180 nM | 280 nM | – | NCCCC(NC(=O)c1ccc(NCc2ccc3nc(N)nc(N)c3c2)cc1)C(=O)O (centres undefined)
